This note sets out measurements from ChEMBL document CHEMBL1955807, “Enaminones 12. An explanation of anticonvulsant activity and toxicity per Linus Pauling's clathrate hypothesis” (Eur J Med Chem, 2012).

A word on the ED50: it is the dose at which the effect has come halfway, by size or by number of responders. As a reminder, the TD50 is the 50% point of the dose-response relation for the toxic effect studied. A high value points to harm only at a large dose.

Calls of active or inactive are those of the source. The calls are words filed in the database; no cut-off is given here.

Data set [1] concerns Mus musculus. In words: Anticonvulsant activity in CF1 mouse assessed as protection against maximal electroshock-induced seizure up to 300 mg/kg, ip after 30 mins to 4 hrs. The class given is functional, organism-based. Details: dose 300 mg/kg. In a few lines:
(§1)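 Phase I screen in mice: compounds suspended in 30% poly(ethylene glycol) 400 and given ip at three dose levels (30, 100 and 300 mg/kg). Anticonvulsant protection (MES, scPTZ) and neurologic toxicity by rotorod (inability to grasp) recorded 30 min and 4 h after dosing. Results were reported as animals affected over animals tested. Class 1 means activity at ≤100 mg/kg; class 3 means no activity at 300 mg/kg.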
A general note: In the maximal electroshock model the usual endpoint is tonic extension of the hind limbs.

Data set [2] relates to Mus musculus. In words: Anticonvulsant activity in CF1 mouse assessed as protection against subcutaneous pentylenetetrazole-induced seizure at 300 mg/kg, ip after 30 mins. The class given is functional, organism-based. Details: dose 300 mg/kg. In a few lines:
as §1

The species entered for data set [3] is Rattus norvegicus. In words: Anticonvulsant activity in rat assessed as protection against maximal electroshock-induced seizure. The class given is functional. Summed up: (§2)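 Phase VIB in male Sprague-Dawley rats dosed ip. The median effective dose (MES ED50) and median neurotoxic dose (TD50) were determined with confidence limits. Protective index was calculated as TD50/ED50.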

Data set [4] is described as follows: Neurotoxicity in rat. The class given is toxicity, organism-based. The following applies: in vivo. Summed up: as §2
The species entered for data set [5] is Rattus norvegicus. In words: Protective index, ratio of TD50 for rat to ED50 for rat. In a few lines: as §2
Data set [6] concerns Mus musculus. In words: Neurotoxicity in CF1 mouse assessed as muscle spasms at 100 mg/kg, ip by rotarod test. Details: dose 100 mg/kg, route intraperitoneal. Format: toxicity, organism-based, Muscle tissue. The following applies: in vivo. Summed up:
as §1

Data set [7] relates to Mus musculus. In words: Neurotoxicity in CF1 mouse at 300 mg/kg, ip after 30 mins by rotarod test. The class given is toxicity, organism-based. More on the design: dose 300 mg/kg, route intraperitoneal. The following applies: in vivo, 0.5 h. In a few lines:
as §1
(The rotarod test checks motor coordination on a turning rod.)

Data set [8] has as its system Mus musculus. In words: Neurotoxicity in CF1 mouse assessed as muscle spasms at 300 mg/kg, ip by rotarod test. The class given is toxicity, organism-based, Muscle tissue. Details: dose 300 mg/kg, route intraperitoneal. The settings on record: in vivo. In a few lines: as §1
Data set [9] deals with Mus musculus. In words: Neurotoxicity in CF1 mouse at 100 mg/kg, ip by rotarod test. The class given is toxicity, organism-based. Details: dose 100 mg/kg, route intraperitoneal. The settings on record: in vivo. Summed up: as §1
Data set [10] deals with Mus musculus. In words: Neurotoxicity in CF1 mouse at 300 mg/kg, ip after 4 hrs by rotarod test. The following applies: in vivo. The class given is toxicity, organism-based. More on the design: dose 300 mg/kg, route intraperitoneal. In a few lines:
as §1

Data set [11] concerns Mus musculus. In words: Toxicity in CF1 mouse assessed as mortality at 30 mg/kg, ip after 4 hrs. The class given is organism-based. More on the design: dose 30 mg/kg, route intraperitoneal. The settings on record: in vivo.
Data set [12] deals with Mus musculus. In words: Toxicity in CF1 mouse assessed as mortality at 30 mg/kg, ip after 30 mins. The class given is organism-based. Details: dose 30 mg/kg, route intraperitoneal. The settings on record: in vivo, 0.5 h.
Data set [13] deals with Mus musculus. In words: Neurotoxicity in CF1 mouse assessed as myoclonic jerks at 100 mg/kg, ip after 4 hrs by rotarod test. The class given is toxicity, organism-based. More on the design: dose 100 mg/kg, route intraperitoneal. The settings on record: in vivo. In a few lines:
as §1

For data set [14], the system named is Mus musculus. In words: Neurotoxicity in CF1 mouse assessed as muscle spasms at 100 to 300 mg/kg, ip after 30 mins by rotarod test. The class given is toxicity, organism-based, Muscle tissue. Details: dose 100-300 mg/kg, route intraperitoneal. The following applies: in vivo, 0.5 h. Summed up: as §1
In data set [15] the test system is Mus musculus. In words: Neurotoxicity in CF1 mouse at 300 mg/kg, ip after 30 mins to 4 hrs by rotarod test. Format: toxicity, organism-based. The following applies: in vivo. More on the design: dose 300 mg/kg, route intraperitoneal. In a few lines:
as §1

The subject of data set [16] is Mus musculus. In words: Neurotoxicity in CF1 mouse at 100 mg/kg, ip after 30 mins by rotarod test. The class given is toxicity, organism-based. More on the design: dose 100 mg/kg, route intraperitoneal. The following applies: in vivo, 0.5 h. In a few lines: as §1
Data set [17] deals with Mus musculus. In words: Anticonvulsant activity in CF1 mouse assessed as protection against maximal electroshock-induced seizure at 100 mg/kg, ip after 30 mins. Format: functional, organism-based. More on the design: dose 100 mg/kg. In a few lines: as §1
Data set [18] has as its system Mus musculus. In words: Anticonvulsant activity in CF1 mouse assessed as protection against maximal electroshock-induced seizure at 300 mg/kg, ip after 30 mins to 4 hrs. Details: dose 300 mg/kg. The class given is functional, organism-based. Summed up: as §1
Data set [19] relates to Mus musculus. In words: Anticonvulsant activity in CF1 mouse assessed as protection against maximal electroshock-induced seizure at 100 mg/kg, ip after 15 mins. The class given is functional, organism-based. More on the design: dose 100 mg/kg.
In data set [20] the test system is Rattus norvegicus. In words: Anticonvulsant activity in ip dosed Sprague-Dawley rat assessed as protection against maximal electroshock-induced seizure. Format: functional. In a few lines: as §2
Data set [21] in a line: Neurotoxicity in ip dosed Sprague-Dawley rat by rotarod test. Format: toxicity, organism-based. The settings on record: in vivo. Summed up: as §2
For data set [22], the species on record is Rattus norvegicus. In words: Protective index, ratio of TD50 for Sprague-Dawley rat by rotarod test to ED50 for Sprague-Dawley rat by MES test.
The subject of data set [23] is Mus musculus. In words: Neurotoxicity in CF1 mouse up to 300 mg/kg, ip after 30 mins to 4 hrs by rotarod test. The class given is toxicity, organism-based. More on the design: dose 300 mg/kg, route intraperitoneal. The settings on record: in vivo. In a few lines: as §1
The test system of data set [24] is Rattus norvegicus. In words: Anticonvulsant activity in Sprague-Dawley rat assessed as protection against subcutaneous pentylenetetrazole-induced seizure at 30 mg/kg, ip after 4 hrs. Format: functional, organism-based. Details: dose 30 mg/kg.
In data set [25] the test system is Rattus norvegicus. In words: Anticonvulsant activity in Sprague-Dawley rat assessed as protection against maximal electroshock-induced seizure at 30 mg/kg, ip after 1 hr.

As to `Cc1cc(C(=O)NC2=CC(=O)CC(C)(C)C2)no1`, the outcome in the data set on Mus musculus [1] and in the data set with Mus musculus [2] was inactive.

Consider `Cc1cccc(C)c1NC(=O)c1conc1C`, for which the ED50 in the data set filed under Rattus norvegicus [3] stood at 8.9 mg/kg. Moreover, the TD50 in [4] was above 500 mg/kg. Also, the PI in the data set listed under Rattus norvegicus [5] was above 56.2.

Turning to `CC1CC(=O)C=C(N)C1` (stereo unspecified), the Activity result in the data set on Mus musculus [6], in the data set on Mus musculus [7] and with Mus musculus [8] was “Toxic” throughout. The result in the data set on Mus musculus [1] and in the data set with Mus musculus [2] was inactive.

`CCOC(=O)C1C(=O)C=C(Nc2cc(C)on2)CC1C` (stereo unspecified): in the data set filed under Rattus norvegicus [3], the ED50 turned out to be 68.9 mg/kg. This compound had a TD50 in [4] above 500 mg/kg. The PI in the data set listed under Rattus norvegicus [5] is recorded as above 7.3.

As for `NC1=CC(=O)CCC1`, the Activity entry in the data set with Mus musculus [6], in the data set with Mus musculus [9] and in the data set with Mus musculus [7] was “Toxic” each time. Further, the result in the data set with Mus musculus [1] and with Mus musculus [2] was inactive.

On to `Cc1cc(C(=O)NC2=CC(=O)CC(C)C2)no1` (stereo unspecified), for which the Activity result with Mus musculus [7] and in the data set with Mus musculus [10] was “Toxic” throughout. Moreover, the result in the data set with Mus musculus [1] and in the data set on Mus musculus [2] was inactive.

`CC1(C)CC(=O)C=C(N)C1`: the Activity entry in the data set with Mus musculus [11], in the data set with Mus musculus [12], with Mus musculus [13] and with Mus musculus [14] was “Toxic” each time. Moreover, the outcome in the data set on Mus musculus [1] and with Mus musculus [2] was inactive.

With `Cc1cc(NC2=CC(=O)CC(C)(C)C2)no1`, the Activity result in the data set with Mus musculus [15] and with Mus musculus [16] was “Toxic” each time. For the same compound, the outcome with Mus musculus [2] was inactive. The outcome in the data set on Mus musculus [17] and in the data set with Mus musculus [18] was Active.

On to `Cc1cc(NC(=O)c2c(C)cccc2C)no1` [SORETOLIDE], for which the 50% effective dose (ED50) in the data set filed under Rattus norvegicus [3] was determined as 9.2 mg/kg. Also, the TD50 in data set [4] was above 500 mg/kg. For the same compound, in the data set filed under Rattus norvegicus [5], the PI was above 54.3.

For the compound `Cc1cc(C(=O)NC2=CC(=O)CCC2)no1`, the result with Mus musculus [1] and with Mus musculus [2] was inactive.

On to `Cc1cc(NC2=CC(=O)C(C(=O)OC(C)(C)C)C(C(F)(F)F)C2)no1` (stereo unspecified), for which the outcome in the data set with Mus musculus [1] and with Mus musculus [2] was inactive.

As to `Cc1cc(C(=O)Nc2c(C)cccc2C)no1`, the ED50 in the data set filed under Rattus norvegicus [3] turned out to be 5.5 mg/kg. Besides, the TD50 in data set [4] was above 500 mg/kg. The PI in the data set listed under Rattus norvegicus [5] was above 90.9.

Regarding `Cc1cc(NC2=CC(=O)C(C(=O)OC(C)(C)C)C(C)C2)no1` (stereo unspecified), the 50% effective dose (ED50) in the data set listed under Rattus norvegicus [3] was determined as 28.1 mg/kg. Moreover, the TD50 in [4] is above 500 mg/kg. Moreover, the PI in the data set filed under Rattus norvegicus [5] is above 17.8.

As for `Cc1cc(NC2=CC(=O)CC(C)C2)no1` (stereo unspecified), the result in the data set with Mus musculus [2] and in the data set on Mus musculus [19] was Active. Moreover, the Activity entry with Mus musculus [16] is recorded as “Toxic”. The 50% effective dose (ED50) in the data set with Rattus norvegicus [20] worked out at 66 mg/kg. This compound gave a TD50 in [21] above 120 mg/kg. The PI in the data set listed under Rattus norvegicus [22] worked out at 1.8.

Regarding `Cc1oncc1CNC1=CC(=O)CC(C)C1` (stereo unspecified), the result with Mus musculus [1] and with Mus musculus [2] was inactive.

`Cc1cc(NC2=CC(=O)CCC2)no1`: the outcome in the data set with Mus musculus [1] was inactive. For the same compound, the result in the data set on Mus musculus [2], with Rattus norvegicus [24] and in the data set with Rattus norvegicus [25] was Active. Further, in the data set on Mus musculus [23], the Activity result is “Non-toxic”.

Take `Cc1oncc1CNC1=CC(=O)CC(C)(C)C1`: the outcome in the data set with Mus musculus [1] and in the data set on Mus musculus [2] was inactive.
